ChEMBL document CHEMBL1129686, “(S)-(-)-5-ethynyl-3-(1-methyl-2-pyrrolidinyl)pyridine maleate (SIB-1508Y): a novel anti-parkinsonian agent with selectivity for neuronal nicotinic acetylcholine receptors” (J Med Chem, 1996)
Where “and” joins values, the source holds several entries; their conditions need not be identical. Equal values may be shown once.

Assays:
[1] = biological target: T1, Neuronal acetylcholine receptor; alpha4/beta4 (Homo sapiens, UniProt P30926+P43681); assay: The compound was tested on recombinant human alpha4-beta4 cell lines of Human embryonic kidney for nicotinic acetylcholine receptor agonist functional potency
In short: (§1)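 Stably transfected human recombinant NAChR cell lines: HEK293 for α2β4, α3β4, α4β4 and α4β2; human RD cells for fetal α1β1γδ muscle receptor. Agonist-evoked Ca2+ entry read as change in [Ca2+]i with fluo-3. Highest concentration tested 300 μM.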
Target sequence in this assay (P30926 whole entry): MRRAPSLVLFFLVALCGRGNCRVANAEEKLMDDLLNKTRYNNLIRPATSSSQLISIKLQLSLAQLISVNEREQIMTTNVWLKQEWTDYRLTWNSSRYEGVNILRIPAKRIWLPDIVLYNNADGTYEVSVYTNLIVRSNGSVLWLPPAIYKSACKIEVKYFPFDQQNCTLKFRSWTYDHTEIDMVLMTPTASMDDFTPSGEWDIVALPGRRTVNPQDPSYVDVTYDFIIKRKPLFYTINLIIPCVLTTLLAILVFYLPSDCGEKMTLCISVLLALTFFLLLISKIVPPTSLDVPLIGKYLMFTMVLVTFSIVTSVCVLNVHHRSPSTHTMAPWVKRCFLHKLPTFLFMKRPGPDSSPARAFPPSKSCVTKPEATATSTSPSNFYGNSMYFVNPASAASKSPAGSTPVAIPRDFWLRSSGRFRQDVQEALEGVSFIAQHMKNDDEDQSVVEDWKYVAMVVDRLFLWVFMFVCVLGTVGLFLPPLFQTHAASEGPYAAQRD
Target sequence in this assay (P43681 whole entry): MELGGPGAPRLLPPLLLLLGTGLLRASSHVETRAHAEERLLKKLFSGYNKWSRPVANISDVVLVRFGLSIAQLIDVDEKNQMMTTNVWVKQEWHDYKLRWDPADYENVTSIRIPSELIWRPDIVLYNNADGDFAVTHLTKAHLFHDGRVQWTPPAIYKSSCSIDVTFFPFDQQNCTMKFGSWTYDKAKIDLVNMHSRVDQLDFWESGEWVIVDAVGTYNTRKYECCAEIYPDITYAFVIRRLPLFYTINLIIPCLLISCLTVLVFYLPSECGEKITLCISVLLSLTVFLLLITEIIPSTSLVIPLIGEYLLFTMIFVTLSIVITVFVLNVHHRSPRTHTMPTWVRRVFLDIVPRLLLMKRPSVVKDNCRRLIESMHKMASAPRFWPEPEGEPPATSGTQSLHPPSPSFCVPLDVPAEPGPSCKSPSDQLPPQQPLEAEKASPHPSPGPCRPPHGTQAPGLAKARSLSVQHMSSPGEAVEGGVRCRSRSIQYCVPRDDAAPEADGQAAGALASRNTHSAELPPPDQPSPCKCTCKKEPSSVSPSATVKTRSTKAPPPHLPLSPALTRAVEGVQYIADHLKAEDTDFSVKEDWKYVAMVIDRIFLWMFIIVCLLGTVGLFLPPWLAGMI

[2] = organism: Rattus norvegicus; assay: The efficiency of the compound (300 micro M) to stimulate ([3H]DA) release; type: functional
[3] = biological target: Neuronal nicotinic acetylcholine receptor; assay: Binding affinity at NAChRs was determined by measuring the displacement of ([3H]Nic) from a preparation of rat cortical membranes.; type: cell membranes, Membrane
[4] = biological target: T2, Nicotinic acetylcholine receptor alpha2/beta4 (Homo sapiens, UniProt P30926+Q15822); assay: The compound was tested on recombinant human alpha2-beta4 cell lines of Human embryonic kidney for nicotinic acetylcholine receptor agonist functional potency; in short: as §1
T2 sequence (P02708 whole entry): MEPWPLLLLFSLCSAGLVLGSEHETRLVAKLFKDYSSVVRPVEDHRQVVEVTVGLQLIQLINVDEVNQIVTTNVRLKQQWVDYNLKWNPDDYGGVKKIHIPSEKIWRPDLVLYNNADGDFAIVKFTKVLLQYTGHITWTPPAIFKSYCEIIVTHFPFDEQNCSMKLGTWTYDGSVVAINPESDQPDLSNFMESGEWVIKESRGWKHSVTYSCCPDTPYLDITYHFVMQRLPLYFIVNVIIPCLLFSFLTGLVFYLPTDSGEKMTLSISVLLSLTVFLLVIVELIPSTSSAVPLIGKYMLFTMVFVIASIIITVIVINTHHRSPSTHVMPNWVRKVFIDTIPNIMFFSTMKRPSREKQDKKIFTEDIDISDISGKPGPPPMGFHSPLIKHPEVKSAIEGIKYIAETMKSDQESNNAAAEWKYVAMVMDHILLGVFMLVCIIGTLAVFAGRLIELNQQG
T2 sequence (P30926 whole entry): as the sequence (P30926 whole entry) above

[5] = biological target: T3, Neuronal acetylcholine receptor; alpha3/beta4 (Homo sapiens, UniProt P30926+P32297); assay: The compound was tested on recombinant human alpha3-beta4 cell lines of Human embryonic kidney for nicotinic acetylcholine receptor agonist functional potency; in short: as §1
T3 sequence (P30926 whole entry): as above
T3 sequence (P32297 whole entry): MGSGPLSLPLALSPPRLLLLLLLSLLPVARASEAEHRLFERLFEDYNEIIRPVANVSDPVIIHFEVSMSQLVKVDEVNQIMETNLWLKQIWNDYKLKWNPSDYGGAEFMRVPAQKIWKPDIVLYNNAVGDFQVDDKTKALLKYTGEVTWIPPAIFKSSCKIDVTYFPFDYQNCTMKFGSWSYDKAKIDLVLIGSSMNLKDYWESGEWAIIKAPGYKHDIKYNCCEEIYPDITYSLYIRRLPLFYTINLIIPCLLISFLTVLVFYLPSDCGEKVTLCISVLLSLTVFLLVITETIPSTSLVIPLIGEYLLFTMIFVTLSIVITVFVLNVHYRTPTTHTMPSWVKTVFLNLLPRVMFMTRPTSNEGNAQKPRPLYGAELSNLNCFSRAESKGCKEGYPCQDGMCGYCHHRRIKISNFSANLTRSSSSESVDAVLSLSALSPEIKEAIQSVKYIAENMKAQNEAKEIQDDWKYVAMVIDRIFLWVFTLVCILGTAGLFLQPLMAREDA

[6] = biological target: Muscarinic acetylcholine receptor; assay: Muscarinic acetylcholine receptor binding (rat cortical membranes) was determined by displacement of [3H]quinuclidinyl benzylate [3H]QNB)
[7] = biological target: Acetylcholine receptor; alpha1/beta1/delta/gamma (Homo sapiens, UniProt P02708+P07510+P11230+Q07001); assay: (§2) The compound was tested on recombinant human alpha-1-beta-1-gamma-delta cell lines of […] for nicotinic acetylcholine receptor agonist functional potency
Acetylcholine receptor; alpha1/beta1/delta/gamma, sequence (P02708 whole entry): as the sequence (P02708 whole entry) above
Acetylcholine receptor; alpha1/beta1/delta/gamma, sequence (P07510 whole entry): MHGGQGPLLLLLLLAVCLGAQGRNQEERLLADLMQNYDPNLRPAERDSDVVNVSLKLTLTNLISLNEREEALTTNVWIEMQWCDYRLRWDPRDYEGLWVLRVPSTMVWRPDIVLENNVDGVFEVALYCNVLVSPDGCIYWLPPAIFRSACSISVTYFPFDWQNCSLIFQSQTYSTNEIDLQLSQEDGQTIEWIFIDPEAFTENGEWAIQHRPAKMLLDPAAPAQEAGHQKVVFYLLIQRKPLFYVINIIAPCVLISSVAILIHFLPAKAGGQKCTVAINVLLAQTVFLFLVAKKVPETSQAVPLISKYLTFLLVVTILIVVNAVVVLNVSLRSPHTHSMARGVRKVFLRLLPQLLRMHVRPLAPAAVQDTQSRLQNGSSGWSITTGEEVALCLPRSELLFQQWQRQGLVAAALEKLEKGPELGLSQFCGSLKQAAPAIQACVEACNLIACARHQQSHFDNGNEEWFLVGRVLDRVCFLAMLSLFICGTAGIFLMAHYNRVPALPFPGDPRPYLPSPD
Acetylcholine receptor; alpha1/beta1/delta/gamma, sequence (P11230 whole entry): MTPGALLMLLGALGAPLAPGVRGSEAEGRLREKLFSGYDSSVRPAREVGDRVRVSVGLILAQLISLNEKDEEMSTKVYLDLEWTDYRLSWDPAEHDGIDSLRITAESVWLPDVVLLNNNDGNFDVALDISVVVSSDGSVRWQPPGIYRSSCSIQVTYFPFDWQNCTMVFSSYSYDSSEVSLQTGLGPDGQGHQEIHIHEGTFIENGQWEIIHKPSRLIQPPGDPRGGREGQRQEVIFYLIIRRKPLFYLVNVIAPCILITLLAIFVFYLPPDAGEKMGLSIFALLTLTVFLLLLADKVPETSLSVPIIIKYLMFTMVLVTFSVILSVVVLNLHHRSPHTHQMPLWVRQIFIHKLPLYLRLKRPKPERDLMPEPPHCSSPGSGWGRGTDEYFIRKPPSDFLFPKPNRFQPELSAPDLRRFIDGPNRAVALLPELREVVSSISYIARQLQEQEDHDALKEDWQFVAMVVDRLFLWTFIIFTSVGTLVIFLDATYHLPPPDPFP
Acetylcholine receptor; alpha1/beta1/delta/gamma, sequence (Q07001 whole entry): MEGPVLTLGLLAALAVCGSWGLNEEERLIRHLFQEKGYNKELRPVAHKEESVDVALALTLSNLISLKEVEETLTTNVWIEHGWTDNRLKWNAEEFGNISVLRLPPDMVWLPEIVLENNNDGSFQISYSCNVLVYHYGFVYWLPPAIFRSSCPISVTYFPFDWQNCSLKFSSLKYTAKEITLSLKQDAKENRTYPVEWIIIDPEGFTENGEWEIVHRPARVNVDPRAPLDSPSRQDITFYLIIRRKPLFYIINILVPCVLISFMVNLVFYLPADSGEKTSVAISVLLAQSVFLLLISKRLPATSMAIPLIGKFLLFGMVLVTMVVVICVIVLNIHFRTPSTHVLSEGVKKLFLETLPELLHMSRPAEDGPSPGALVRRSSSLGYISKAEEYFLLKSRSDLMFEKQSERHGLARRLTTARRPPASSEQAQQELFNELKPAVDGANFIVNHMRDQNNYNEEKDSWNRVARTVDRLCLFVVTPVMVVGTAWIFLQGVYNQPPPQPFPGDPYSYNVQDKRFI

[8] = biological target: Muscle-type nicotinic acetylcholine receptor; assay: as §2
[9] = biological target: Neuronal acetylcholine receptor; alpha4/beta2 (Homo sapiens, UniProt P17787+P43681); assay: The compound was tested on recombinant human alpha4-beta2 cell lines of Human embryonic kidney for nicotinic acetylcholine receptor agonist functional potency; IA=inactive; in short: as §1
Neuronal acetylcholine receptor; alpha4/beta2, sequence (P17787 whole entry): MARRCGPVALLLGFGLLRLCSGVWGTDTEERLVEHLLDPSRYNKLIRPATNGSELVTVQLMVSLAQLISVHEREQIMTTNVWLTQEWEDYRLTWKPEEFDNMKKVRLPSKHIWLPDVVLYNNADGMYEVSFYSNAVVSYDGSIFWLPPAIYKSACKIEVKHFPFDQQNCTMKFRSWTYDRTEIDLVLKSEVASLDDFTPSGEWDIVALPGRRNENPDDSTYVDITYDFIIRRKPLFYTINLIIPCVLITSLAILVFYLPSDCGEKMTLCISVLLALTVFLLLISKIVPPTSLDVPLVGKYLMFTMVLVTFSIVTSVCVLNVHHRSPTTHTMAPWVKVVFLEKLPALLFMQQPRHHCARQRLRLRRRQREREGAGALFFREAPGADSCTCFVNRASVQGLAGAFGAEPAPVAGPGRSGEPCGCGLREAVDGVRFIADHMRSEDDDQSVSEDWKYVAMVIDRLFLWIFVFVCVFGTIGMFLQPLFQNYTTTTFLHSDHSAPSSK
Neuronal acetylcholine receptor; alpha4/beta2, sequence (P43681 whole entry): as the sequence (P43681 whole entry) above

[10] = biological target: T3, Neuronal acetylcholine receptor; alpha3/beta4; assay: The compound was tested on recombinant human alpha3-beta4 cell lines of HUman embryonic kidney for nicotinic acetylcholine receptor agonist functional potency; in short: as §1
[11] = biological target: T2, Nicotinic acetylcholine receptor alpha2/beta4; assay: The compound was tested on recombinant human alpha2-beta4 cell lines of HUman embryonic kidney for nicotinic acetylcholine receptor agonist efficacy
[12] = biological target: T1, Neuronal acetylcholine receptor; alpha4/beta4; assay: The compound was tested on recombinant human alpha4-beta4 cell lines of HUman embryonic kidney for nicotinic acetylcholine receptor agonist functional potency; in short: as §1
Target sequence in this assay (P43681 whole entry, looked up): as the sequence (P43681 whole entry) above
Target sequence in this assay (P30926 whole entry, looked up): as the sequence (P30926 whole entry) above

Structure (SMILES)	EC50 [1]	Release [2]	IC50 [3]	EC50 [4]	EC50 [5]	IC50 [6]	EC50 [7]	EC50 [8]	EC50 [9]	EC50 [10]	Efficacy [11]	EC50 [12]
C#Cc1cncc([C@@H]2CCCN2C)c1 [ALTINICLINE]	9 µM and 26 µM	163%	0.003 µM	5 µM and 49 µM	23 µM and 52 µM	8.9 µM						
C#Cc1cncc(C2CCCN2C)c1 (stereo not given)	25 µM and 23 µM	143%	0.0046 µM	15 µM and 39 µM	41 µM and 34 µM	10.1 µM	52 µM and 53 µM					
CN1CCC[C@H]1c1cccnc1 [NICOTINE]				10 µM				65 µM				
C#Cc1cncc([C@H]2CCCN2C)c1		55%	0.075 µM	29 µM	68 µM	4.5 µM			Not Active	68 µM	9%	31 µM and 8 µM
CCc1cncc(C2CCCN2C)c1 (stereo not given)		27.5%	0.011 µM			5.8 µM						
CN1CCCC1c1cncc(Br)c1 (stereo not given)		69%	0.019 µM			1.6 µM						
